Among the data in ChEMBL document CHEMBL1126128, “Nonprostanoid prostacyclin mimetics. 3. Structural variations of the diphenyl heterocycle moiety” (J Med Chem, 1992) are Inhibition, inhibition and IC50 values, retold here.

Broadly, the Inhibition is the share of the control response that was lost under treatment. Low readings indicate a weak effect, high ones a strong effect. The term inhibition denotes the relative decrease from the control value, in per cent. Low values mean little suppression, high ones strong suppression. The IC50 is the concentration that inhibits the measured activity by half. A higher IC50 goes with lower potency.

One experiment in a line: Compound was tested for inhibition of ADP-induced aggregation of blood platelets in human platelet rich plasma at >68 uM concentration. Type of experiment: functional.
Conditions: not given
In outline: (§1)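 Human platelet-rich plasma with aggregation triggered by ADP and followed by aggregometry. Each test acid was run at one stated upper concentration, and the read-out is percent inhibition of aggregation at that concentration. Each value is from a single experiment or is the mean of duplicate determinations.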
Compound `O=C(O)COc1cccc(CCc2nc(-c3cccc(Cl)c3)c(-c3cccc(Cl)c3)o2)c1` registered an Inhibition of 0%.

Another experiment is described as follows: Compound was tested for inhibition of ADP-induced aggregation of blood platelets in human platelet rich plasma at >76 uM concentration. The class given is functional.
Conditions: not given
In outline: as §1
As for `O=C(O)CCCCOc1ccc(-n2cnc(-c3ccccc3)c2-c2ccccc2)cc1`, the Inhibition turned out to be 31%.

The next experiment in a line: Compound was tested for inhibition of ADP-induced aggregation of blood platelets in human platelet rich plasma at >78 uM concentration. The class given is functional.
Conditions: not given
In outline: as §1
For the compound `O=C(O)COc1cccc(CCc2nc(C3CCCCC3)c(C3CCCCC3)o2)c1`, the Inhibition was determined as 25%.

A short description of a further experiment: Compound was tested for inhibition of ADP-induced aggregation of blood platelets in human platelet rich plasma at >75 uM concentration. The class given is functional.
Conditions: not given
In outline: as §1
Turning to `Cc1cccc(-c2nc(CCc3cccc(OCC(=O)O)c3)oc2-c2cccc(C)c2)c1`, the Inhibition came out at 30%.

The next experiment can be described thus: Compound was tested for inhibition of ADP-induced aggregation of blood platelets in human platelet rich plasma at >60 uM concentration. The class given is functional.
Conditions: not given
In outline:
as §1
`O=C(O)COc1cccc(CCc2nc(-c3ccc(C(F)(F)F)cc3)c(-c3ccc(C(F)(F)F)cc3)o2)c1`: the Inhibition is recorded as 1%.

Another experiment is described as follows: Compound was tested for inhibition of ADP-induced aggregation of blood platelets in human platelet rich plasma at >65 uM concentration. The class given is functional.
Conditions: not given
In short, it runs like this:
as §1
With `CSc1ccc(-c2nc(CCc3cccc(OCC(=O)O)c3)oc2-c2ccc(SC)cc2)cc1`, the Inhibition is recorded as 32%.

The nature of a further experiment: Compound was tested for inhibition of ADP-induced aggregation of blood platelets in human platelet rich plasma at <80 uM concentration. Type of experiment: functional.
Conditions: not given
In outline:
as §1
`O=C(O)CCCOc1cccc(-n2cnc(-c3ccccc3)c2-c2ccccc2)c1`: the Inhibition is 57%.

The next experiment can be described thus: Compound was tested for inhibition of ADP-induced aggregation of blood platelets in human platelet rich plasma at 20 uM concentration. The class given is functional.
Conditions: not given
In short, it runs like this: as §1
For the compound `O=C(O)COc1cccc(CCc2nc3c4ccccc4c4ccccc4c3o2)c1`, testing at 20 µM gave an inhibition of 0%.

A short description of a further experiment: Inhibition of ADP-induced aggregation of human blood platelets in plasma. The class given is functional.
Conditions: not given
The compound `O=C(O)CCCCCCCCn1cc(-c2ccccc2)c(-c2ccccc2)n1` [listing 1 of 2 here] came in with a half-inhibitory concentration (IC50) of 5.8 µM. This lies in the single-digit micromolar range.

The same experiment, now with this note: Homo sapiens, Plasma.
As to `O=C(O)CCCCCCCCCc1nnc(-c2ccccc2)n1-c1ccccc1`, the IC50 is above 82 µM.
On the same count and under the same terms, the value for `O=C(O)COc1cccc(CCn2cnc(-c3ccccc3)c2-c2ccccc2)c1` was 5 µM; that for `O=C(O)CCCCCCCn1nc(-c2ccccc2)c2ccccc2c1=O` was above 84 µM.
The same measure, in the same setting: the value for `O=C(O)CCCOc1ccc(-n2cnc(-c3ccccc3)c2-c2ccccc2)cc1` was 29.2 µM.
On the same count and under the same terms, for `O=C(O)COc1cccc(CCc2nc(-c3cccc(Cl)c3)c(-c3cccc(Cl)c3)o2)c1` the value was above 68 µM; for `O=C(O)CCCCCCCCOc1ncc(-c2ccccc2)c(-c2ccccc2)n1`, above 79 µM; for `O=C(O)COc1cccc(CCc2nc(-c3ccsc3)c(-c3ccsc3)o2)c1`, 17 µM.
Compound `O=C(O)CCCCCCCCc1nc(-c2ccccc2)c(-c2ccccc2)o1` gave an IC50 of 6.6 µM. Against the preceding compound, the IC50 is about 2.6-fold lower.
Consider `O=C(O)COc1cccc(CCc2nc(-c3ccccc3F)c(-c3ccccc3F)o2)c1`, for which the IC50 stood at 1.4 µM.
Still for that read-out and setting: the value for `O=C(O)CCCCCCCCN1C(=O)C(c2ccccc2)N(c2ccccc2)C1=O` (configuration not stated) was 29.4 µM; that for `O=C(O)COc1cccc(CCC(=O)NCC(c2ccccc2)c2ccccc2)c1` was above 79 µM; that for `O=C(O)COc1cccc(CCc2nc(-c3ccc(Cl)cc3)c(-c3ccc(Cl)cc3)o2)c1` was 17.1 µM.
Same read-out and setting: for `Cc1ccc(-c2nc(CCc3cccc(OCC(=O)O)c3)oc2-c2ccc(C)cc2)cc1` the value was 0.34 µM; for `O=C(O)COc1cccc(/C=C/c2nnc(-c3ccccc3)n2-c2ccccc2)c1`, 2.99 µM.
In turn, `O=C(O)COc1cccc(CCn2nc(-c3ccccc3)c(-c3ccccc3)c2-c2ccccc2)c1` showed a concentration for half-maximal inhibition (IC50) of 24.5 µM.
Same read-out and setting: the value for `O=C(O)COc1cccc(CCn2cc(-c3ccccc3)c(-c3ccccc3)n2)c1` was 0.87 µM.
The compound `O=C(O)CCCCCCCn1cnc(-c2ccccc2)c1-c1ccccc1` yielded an IC50 of 8.19 µM.
`O=C(O)CCCCCCCn1nc(-c2ccccc2)c(-c2ccccc2)c(-c2ccccc2)c1=O` had a 50% inhibitory concentration (IC50) above 68 µM.
Still for that read-out and setting: for `Cc1nc(-c2ccccc2)c(-c2ccccc2)n1CCCCCCCC(=O)O` the value was 4.4 µM.
On the same count and under the same terms, the value for `O=C(O)CCCCCCCSc1cc(-c2ccccc2)c(-c2ccccc2)nn1` was above 78 µM; that for `O=C(O)CCCCCCCn1nc(-c2ccccc2)c(-c2ccccc2)cc1=O` was 4.1 µM.
Same read-out and setting: the value for `O=C(O)CCCCCCCCn1nnnc1C(c1ccccc1)c1ccccc1` was above 81 µM.
As for `O=C(O)CCCCCCCCn1nc(-c2ccccc2)c2ccccc2c1=O`, the IC50 was above 85 µM.
As for `O=C(O)CCCCCCCSc1nnc(-c2ccccc2)c(-c2ccccc2)c1-c1ccccc1`, the 50% inhibitory concentration (IC50) was above 65 µM.
Compound `O=C(O)CCCCCCCn1nnnc1C(c1ccccc1)c1ccccc1` had a half-maximal inhibitory concentration (IC50) above 84 µM.
The same measure, in the same setting: for `O=C(O)CCCCOc1ccc(-n2cnc(-c3ccccc3)c2-c2ccccc2)cc1` the value was above 76 µM.
In turn, `O=C(O)CCCCCCCCc1nnc(-c2ccccc2)n1-c1ccccc1` returned an IC50 above 85 µM.
Still for that read-out and setting: for `O=C(O)CCCCCCCCn1nc(-c2ccccc2)c(-c2ccccc2)c1-c1ccccc1` the value was 0.4 µM; for `O=C(O)CCCCCCCCCCN(C(=O)c1ccccc1)c1ccccc1`, above 84 µM.
The same measure, in the same setting: for `O=C(O)CCCCCCCn1c(-c2ccccc2)nc(-c2ccccc2)c1-c1ccccc1` the value was 3.8 µM; for `O=C(O)CCCCCCCCn1cnc(-c2ccccc2)c1-c1ccccc1`, 58.4 µM; for `COc1ccc(-c2nc(CCc3cccc(OCC(=O)O)c3)oc2-c2ccc(OC)cc2)cc1`, 5.2 µM.
Still for that read-out and setting: the value for `O=C(O)CCCCCCCCn1nnc(C(c2ccccc2)c2ccccc2)n1` was 10.7 µM.
Compound `O=C(O)COc1cccc(CCc2nc(-c3ccccc3)c(-c3ccccc3)[nH]2)c1` registered an IC50 of 2.88 µM.
The compound `O=C(O)COc1cccc(CCn2nc(-c3ccccc3)n(-c3ccccc3)c2=O)c1` showed an IC50 of 1.57 µM.
Still for that read-out and setting: for `O=C(O)COc1cccc(CCn2nc(-c3ccccc3)c(-c3ccccc3)nc2=O)c1` the value was 2.1 µM.
The same measure, in the same setting: for `O=C(O)CCCCCCCCN(C(=O)c1ccccc1)c1ccccc1` the value was above 90 µM.
On the same count and under the same terms, for `O=C(O)CCCCCCCc1nnc(-c2ccccc2)n1-c1ccccc1` the value was above 88 µM; for `O=C(O)CCCCCCCn1c(C(F)(F)F)nc(-c2ccccc2)c1-c1ccccc1`, 4.64 µM.
With `O=C(O)CCCCCCCSc1nnc(-c2ccccc2)c(-c2ccccc2)n1`, the IC50 was above 74 µM.
`O=C(O)CCCCCCCCn1nc(-c2ccccc2)c(-c2ccccc2)c(-c2ccccc2)c1=O` showed an IC50 above 67 µM.
Still for that read-out and setting: for `O=C(O)CCCCCCCCn1nc(-c2ccccc2)c(-c2ccccc2)nc1=O` the value was 4.9 µM; for `O=C(O)COc1cccc(CCc2cc(-c3ccccc3)n(-c3ccccc3)n2)c1`, 1.67 µM; for `O=C(O)COc1cccc(CCc2nc(-c3ccc(F)cc3)c(-c3ccc(F)cc3)o2)c1`, 4.8 µM.
Still for that read-out and setting: the value for `O=C(O)CCCCCCCCn1nc(-c2ccccc2)c(-c2ccccc2)cc1=O` was 7.2 µM.
Consider `O=C(O)CCCCCCCCn1nccc1C(c1ccccc1)c1ccccc1`, for which the 50% inhibitory concentration (IC50) was above 82 µM.
For the compound `O=C(O)COc1cccc(CCc2nc(-c3ccccc3)c(-c3ccccc3)s2)c1`, the half-maximal inhibitory concentration (IC50) was found to be 0.86 µM.
On the same count and under the same terms, for `O=C(O)CCCCCCCCn1cc(-c2ccccc2)c(-c2ccccc2)nc1=O` the value was 29.7 µM; for `O=C(O)COc1cccc(CCc2nc(-c3ccc(C(F)(F)F)cc3)c(-c3ccc(C(F)(F)F)cc3)o2)c1`, above 60 µM.
In the case of `O=C(O)CCCCCCCCn1ccc(C(c2ccccc2)c2ccccc2)n1`, the 50% inhibitory concentration (IC50) is above 80 µM.
For `O=C(O)CCCCCCCOc1ncc(-c2ccccc2)c(-c2ccccc2)n1`, the IC50 was 35.9 µM.
Same read-out and setting: for `O=C(O)CCCCCCCCn1c(-c2ccccc2)nc(-c2ccccc2)c1-c1ccccc1` the value was 3.9 µM; for `O=C(O)COc1ccc(/C=C/c2nnc(-c3ccccc3)n2-c2ccccc2)cc1`, above 80 µM; for `O=C(O)COc1cccc(CCn2nnc(C(c3ccccc3)c3ccccc3)n2)c1`, 3.6 µM.
On the same count and under the same terms, the value for `O=C(O)COc1cccc(CCc2nnc(-c3ccccc3)n2-c2ccccc2)c1` was 12.7 µM; that for `O=C(O)CCCCCCCCn1cc(-c2ccccc2)c(-c2ccccc2)n1` [listing 2 of 2 here] was 4.5 µM.
Same read-out and setting: for `O=C(O)COc1cccc(CCn2ncc(-c3ccccc3)c2-c2ccccc2)c1` the value was 0.75 µM; for `O=C(O)CCCCCCCCn1c(=O)c2ccccc2n(-c2ccccc2)c1=O`, above 81 µM; for `O=C(O)CCCCCCCn1nc(-c2ccccc2)n(-c2ccccc2)c1=O`, above 84 µM.
Take `O=C(O)COc1cccc(CCC(=O)NC(c2ccccc2)c2ccccc2)c1`: the IC50 was above 82 µM.
Same read-out and setting: the value for `CCc1ccc(-c2nc(CCc3cccc(OCC(=O)O)c3)oc2-c2ccc(CC)cc2)cc1` was 28.3 µM; that for `Cc1nc(-c2ccccc2)c(-c2ccccc2)n1CCCCCCCCC(=O)O` was 3.04 µM.
On to `O=C(O)CCCCCCCn1cc(-c2ccccc2)c(-c2ccccc2)nc1=O`, for which the concentration for half-maximal inhibition (IC50) was found to be 25.6 µM.
Compound `Cc1ccccc1-c1nc(CCc2cccc(OCC(=O)O)c2)oc1-c1ccccc1C` had an IC50 of 11.6 µM.
Still for that read-out and setting: the value for `O=C(O)COc1ccc(CCc2nnc(-c3ccccc3)n2-c2ccccc2)cc1` was above 80 µM; that for `O=C(O)COc1cccc(CCc2nc(-c3ccc(Br)cc3)c(-c3ccc(Br)cc3)o2)c1` was 12.6 µM; that for `COc1cccc(-c2nc(CCc3cccc(OCC(=O)O)c3)oc2-c2cccc(OC)c2)c1` was 7.2 µM.
In turn, `O=C(O)COc1cccc(CCc2cc(-c3ccccc3)n(C(c3ccccc3)c3ccccc3)n2)c1` displayed a half-maximal inhibitory concentration (IC50) above 63 µM.
Still for that read-out and setting: for `Cc1cccc(-c2nc(CCc3cccc(OCC(=O)O)c3)oc2-c2cccc(C)c2)c1` the value was above 75 µM.
Same read-out and setting: for `O=C(O)COc1cccc(CCc2nc3c4ccccc4c4ccccc4c3o2)c1` the value was above 20 µM; for `O=C(O)CCCCCCCCn1nc(-c2ccccc2)n(-c2ccccc2)c1=O`, 4.1 µM; for `O=C(O)CCCCCCCCn1cc(-c2ccccc2)c(-c2ccccc2)c1`, 10.3 µM.
`O=C(O)CCCCCCCn1nc(-c2ccccc2)c(-c2ccccc2)nc1=O` had an IC50 of 7.9 µM.
Same read-out and setting: the value for `O=C(O)CCCOc1cccc(-n2cnc(-c3ccccc3)c2-c2ccccc2)c1` was below 80 µM.
Same read-out and setting: for `O=C(O)CCCCCCCn1nnc(C(c2ccccc2)c2ccccc2)n1` the value was 7.9 µM.
The same measure, in the same setting: the value for `O=C(O)CCCCCCCCN1C(=O)NC(c2ccccc2)(c2ccccc2)C1=O` was above 78 µM; that for `CSc1ccc(-c2nc(CCc3cccc(OCC(=O)O)c3)oc2-c2ccc(SC)cc2)cc1` was above 65 µM.
The compound `O=C(O)COc1cccc(Cn2cnc(-c3ccccc3)c2-c2ccccc2)c1` had an IC50 above 82 µM.
The compound `O=C(O)COc1cccc(CCn2nc(-c3ccccc3)c(-c3ccccc3)cc2=O)c1` showed an IC50 of 1.9 µM.
Consider `O=C(O)COc1cccc(CCc2nc(-c3cccc(F)c3)c(-c3cccc(F)c3)o2)c1`, for which half-maximal inhibition (IC50) was put at 17.7 µM. Against the preceding compound, the IC50 is about 9.3-fold higher.
The same measure, in the same setting: for `O=C(O)CCCCCCCn1cc(-c2ccccc2)c(-c2ccccc2)n1` the value was 1.38 µM; for `O=C(O)COc1cccc(CCc2nc(-c3cccs3)c(-c3cccs3)o2)c1`, 7.4 µM; for `O=C(O)COc1cccc(CCc2nc(C3CCCCC3)c(C3CCCCC3)o2)c1`, above 78 µM.
